Screening data as filed in PubChem BioAssay.
Rows were chosen to be rich in hits. Some 3% of all compounds tested hit in one or more screens of this group.
MEKK2mut PB1 HTS – signal of MEK5 binding to mutant human MEKK2 PB1 domain | bead flow cytometry, Alexa488-MEK5 binding to MEKK2 mutant | percent response, % at 10 µM | 290,000 compounds, 0.35% hits; in the data active means percent response above about 24%, passing the limit was not always enough
MEKK2 WT-MEK5 – raises or lowers MEK5 binding to wildtype human MEKK2 PB1 domain; bead flow cytometry, Alexa488-MEK5 binding to MEKK2 WT; actives lie on both sides; binding response (% of control), % at 10 µM; 290,000 compounds, 1.1% hits; AID 1531; in the data active means binding response below about 67% or above about 130%
MEKK3 PB1 HTS – modulators (inhibitors or enhancers) of MEK5 binding to human MEKK3 PB1 domain | Q99759 | bead-based flow cytometry, Alexa488-MEK5 binding to MEKK3; actives lie on both sides; 0 = blocked by unlabeled MEK5, 100 = vehicle | binding response (% of control), % at 10 µM | 290,000 compounds, 1.4% hits;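 active means binding response more than 3 SD above or below the average of its plate-row segment, actives on both sides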;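 further: Alexa488 bead fluorescence after subtracting the streptavidin-only scavenger bead signal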
Target sequence (Q99759 whole entry, looked up, the tested form may be a part): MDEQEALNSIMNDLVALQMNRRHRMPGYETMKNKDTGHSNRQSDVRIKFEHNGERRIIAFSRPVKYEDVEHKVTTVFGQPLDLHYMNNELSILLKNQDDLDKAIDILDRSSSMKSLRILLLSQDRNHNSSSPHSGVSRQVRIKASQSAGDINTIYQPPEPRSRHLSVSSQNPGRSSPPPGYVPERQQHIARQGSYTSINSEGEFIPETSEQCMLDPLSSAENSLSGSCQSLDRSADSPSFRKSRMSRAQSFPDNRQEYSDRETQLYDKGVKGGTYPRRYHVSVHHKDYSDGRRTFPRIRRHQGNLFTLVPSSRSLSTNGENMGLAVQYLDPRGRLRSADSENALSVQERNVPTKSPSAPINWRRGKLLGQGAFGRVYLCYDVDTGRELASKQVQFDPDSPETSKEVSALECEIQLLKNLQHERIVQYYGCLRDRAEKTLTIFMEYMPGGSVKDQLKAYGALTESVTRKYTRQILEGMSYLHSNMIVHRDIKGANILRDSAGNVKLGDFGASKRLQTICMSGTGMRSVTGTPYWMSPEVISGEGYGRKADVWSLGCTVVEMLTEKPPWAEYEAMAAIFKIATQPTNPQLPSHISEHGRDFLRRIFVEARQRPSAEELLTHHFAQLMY
UCH37 DUB inh – inhibitors of human deubiquitinating enzyme UCH37. purified proteasome/UCH37, Ub-AMC cleavage fluorescence. Q9Y5K5. inhibition, % (test concentration not listed). AID 588478. 330,000 compounds, 0.33% hits;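 active means mean inhibition over replicate wells above about 20%, limit read from the data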;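 further: 0% = compound-free wells with enzyme and 100% = wells lacking proteasome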
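Material: Human UCH37 enzyme supplied as purified proteasome complex | Schedule: 30 min compound-proteasome preincubation then 25 min substrate reaction, room temperature | Detection: AMC fluorescence from Ub-AMC cleavage, excitation 355 nm, emission 460 nm | Benchmarks: Wells without proteasome as full block, compound-free enzyme plus substrate as uninhibited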
Apaf1 inhib – blocks human Apaf-1 apoptosome activity | AID 489030 | inhibition, % at 20 µM | 330,000 compounds, 0.71% hits | reconstituted apoptosome caspase-3 activity, DEVD-Rh110 fluorescence; active means inhibition of at least 40% at 20 µM;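 further: plate controls were DMSO wells for no effect and DEVD-CHO caspase inhibitor wells for full effect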
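Medium: Hepes buffer, pH 7.5 / System: biochemical Apaf-1 apoptosome reconstitution / Measured by: Rh110 fluorescence, excitation 480 nm, emission 540 nm / Times: compound with Apaf-1, dATP, procaspase-3 30 min, then 50 min reaction, room temperature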
UBC13 inh – blocks human UBC13 polyubiquitin chain formation | 330,000 compounds, 0.47% hits | P61088 | TR-FRET | inhibition, % at 20 µM; in the data active means inhibition above about 45%, passing the limit was not always enough
MEKK2wt confirm – raises or lowers MEK5 binding to wildtype human MEKK2, retest. shares compounds with MEKK3 PB1 HTS. bead flow cytometry, Alexa488-MEK5 binding to MEKK2 WT; actives lie on both sides. binding response (% of control), % at 10 µM. 5,900 compounds, 2.4% hits. AID 1892; in the data active means binding response below about 16% or above about 210%; inactive means in between
MEKK2mut confirm – signal of MEK5 binding to mutant human MEKK2, retest; bead flow cytometry, Alexa488-MEK5 binding to MEKK2 mutant; 5,900 compounds, 2% hits; shares compounds with MEKK3 PB1 HTS; percent response, % at 10 µM; AID 1893; in the data active means percent response mostly above about 71%, no sharp cut-off; inactive means mostly below about 38%;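 further: higher means compound restores mutant binding toward wildtype level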
MEKK3 confirm – MEKK3-MEK5 PB1 inhibition, single concentration confirmation. binding response (% of control), % at 10 µM. shares compounds with MEKK3 PB1 HTS. bead flow cytometry, Alexa488-MEK5 binding to MEKK3; active compounds read low. 5,900 compounds, 1.8% hits. AID 1894;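 active means binding response below 72% of control, or above a set upper limit, though filed actives all read lower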;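 further: 100% = DMSO only wells and 0% = binding blocked by excess unlabeled MEK5; lower values mean stronger disruption of MEK5 binding to MEKK3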
* = called active by the depositor; . = no result given; [ ] = another dose, or the depositor's remark.

SMILES	MEKK2mut PB1 HTS	MEKK2 WT-MEK5	MEKK3 PB1 HTS	UCH37 DUB inh	Apaf1 inhib	UBC13 inh	MEKK2wt confirm	MEKK2mut confirm	MEKK3 confirm
O=C(Cc1ccc(-n2c(=O)[nH]c3ccsc3c2=O)cc1)NCc1cccnc1	1	109	139*	4	4	-11	103	0	101
CCn1c(SCC(=O)Nc2cc(C(C)(C)C)nn2-c2ccccc2)nnc1-c1cccs1	0	107	151*	4	-11	4	100	-10	101
CC(/C=N/N1C(=O)CSC1=S)=C\c1ccccc1	-12	84	99	.	8	-12	.	.	.
O=C(CCCOc1ccccc1)Nc1cc(S(=O)(=O)N2CCOCC2)ccc1N1CCOCC1	.	.	.	6	6	4	.	.	.
COc1cc(/C=N\NC(=O)CNC(=O)C2COc3ccccc3O2)ccc1O (centres undefined)	29	170*	134*	.	9	-5	95	-2	97
COc1ccc(-c2nn(CCC(=O)O)cc2/C=C2\SC(N)=NC2=O)cc1OC	-1	99	111	.	3	-8	.	.	.
O=C1CCC([N+](=O)[O-])C(c2cc3c(cc2Br)OCO3)N1 (centres undefined)	2	108	156*	1	-7	-3	124	8	113
O=C(c1cnn2c1NC(c1ccco1)CC2C(F)(F)F)N1CCN(c2cccc(Cl)c2)CC1 (centres undefined)	8	106	109	5	21	-2	.	.	.
O=C(Nc1cc(Cl)cc(Cl)c1)C(c1ccccc1)N1CCCCC1 (centres undefined)	1	122	153*	2	16	-2	118	6	104
CCNc1ncnc2[nH]ncc12	.	.	.	1	.	.	.	.	.
COC(=O)c1ccccc1S(=O)(=O)N1CCC(C(=O)OC(C)C(=O)Nc2ccc(NC(C)=O)cc2)CC1 (centres undefined)	2	108	101	3	-5	5	.	.	.
CCN1C(=O)[C@H]2[C@@H](c3ccc(-c4ccc(Cl)c(Cl)c4)cc3)N[C@@](C)(C(=O)OC)[C@H]2C1=O	.	.	.	1	25	12	.	.	.
CC(N=Cc1cc([N+](=O)[O-])ccc1O)c1ccccc1 (centres undefined)	-2	103	123	9	7	-2	.	.	.
COc1cc(CCCN2C(=O)C(=O)NC[C@@H]2C(C)O)cc(OC)c1OC (some centres undefined)	4	2.0*[inhibitor]	2.0*[inhibitor]	2	-6	-2	102	-4	97
C/C(=N\OCc1ccc(C#N)cc1)c1ccc(S(=O)(=O)N(C)C)cc1	2	110	108	.	24	-3	.	.	.
C/C(C=NNC(=O)c1nnn(-c2nonc2N)c1C(C)C)=C\c1ccco1	.	.	.	-17	.	.	.	.	.
Cc1ccc2sc(N(CCCN(C)C)C(=O)c3ccc(Br)s3)nc2c1C	218*	479*	140*	-11	-15	32	180	60	110
COc1cccc(C(=O)NCCCN2CCN(CCCNC(=O)c3cccc(OC)c3)CC2)c1	1	107	128*	1	13	-11	115	12	103
O=C(N/C(=C\c1ccc(Cl)cc1)C(=O)N1CCOCC1)c1ccco1	-3	99	104	3	-7	1	.	.	.
O=C(c1ccoc1)N1CCC2(CC1)Oc1ccc(Cl)cc1C(=O)C21CC(c2ccccc2)=NO1 (centres undefined)	2	53	45*[inhibitor]	1	17	2	99	-3	103
COc1ccc(N2C(=O)/C(=C/c3cccnc3)NC2=S)cc1	2	112	138*	.	8	-24	87	-2	99
O=C(Nc1cccc(C(F)(F)F)c1)N1CCC(c2nc(-c3ccc(F)cc3)no2)CC1	24	173*	119	2	6	-13	118	6	105
